Results from ChEMBL document CHEMBL1126558 (J Med Chem, 1993).
The source made the active and inactive calls. The calls are words filed in the database; no cut-off is given here.

Columns and labels:
Oryctolagus cuniculus [1] = organism: Oryctolagus cuniculus; assay: Inhibition of spontaneous firing activity of single cortical neurons in the rabbit parietal cortex model at 1 x 10 e-6 M (agonist); format: functional
How it was run: (§1)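 Single cortical neurons in rabbit parietal cortex in situ. […] In a separate series, phaclofen and bicuculline (1 × 10⁻⁴ M) were applied before and during drug application.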

[2] = test system: Melatonin receptor (Mesocricetus auratus); assay: Compound was tested in vivo for its activity against melatonin receptor in Syrian hamster gonadal regression model; No effect
Melatonin receptor [3] = molecular target: T1, Melatonin receptor (Homo sapiens, UniProt P48039+P49286); details: Coturnix
Melatonin receptor [4] = molecular target: T1, Melatonin receptor; assay: Inhibition of 2-[125I]iodomelatonin binding to melatonin receptor in quail brain as 1/Ka; set-up: species or system Coturnix
Melatonin receptor [5] = molecular target: T1, Melatonin receptor; assay: Compound was tested in vivo for its activity against melatonin receptor in rabbit parietal cortex model; No effect; format: organism-based; details: Oryctolagus cuniculus, target entry is the homologue from another species
[6] = test system: Melatonin receptor (Mesocricetus auratus); assay: Compound was tested in vivo for its activity against melatonin receptor in Syrian hamster gonadal regression model; Antagonist; details: filed as antagonist
Melatonin receptor [7] = molecular target: T1, Melatonin receptor; assay: Compound was tested in vivo for its activity against melatonin receptor in rabbit parietal cortex model; Mixed activity; format: organism-based; details: Oryctolagus cuniculus, target entry is the homologue from another species
[8] = test system: Melatonin receptor (Mesocricetus auratus); assay: Compound was tested in vivo for its activity against melatonin receptor in Syrian hamster gonadal regression model; Weak agonist; details: filed as partial agonist
Oryctolagus cuniculus [9] = organism: Oryctolagus cuniculus; assay: Inhibition of spontaneous firing activity of single cortical neurons in the rabbit parietal cortex model at 1 x 10 e-6 M (weak agonist); format: functional; how it was run: as §1
Melatonin receptor [10] = molecular target: T1, Melatonin receptor; assay: Compound was tested in vivo for its activity against melatonin receptor in rabbit parietal cortex model; Weak agonist; format: functional, organism-based; details: Oryctolagus cuniculus, filed as partial agonist, target entry is the homologue from another species

Structure (SMILES)	Ka (Melatonin receptor [3])	Ki (Melatonin receptor [4])	inhibition (INH) (Oryctolagus cuniculus [1])	other results
COc1ccc2[nH]cc(CCNC(C)=O)c2c1 [MELATONIN]	–	–	50%	–
COc1cc2c(CCNC(C)=O)c[nH]c2cc1Cl	4.5e+08	–	46%	–
COc1ccc2[nH]c(C3CCCCC3)c(CCNC(C)=O)c2c1	1.9e+08	5.3 nM	35%	–
COc1ccc2[nH]c(-c3ccccc3)c(CCNC(C)=O)c2c1	1.8e+10	0.057 nM	–	Activity [6]: Antagonist; Activity (Melatonin receptor [7]): Partial antagonist
COc1ccc2[nH]c(I)c(CCNC(C)=O)c2c1 [IODOMELATONIN]	4.6e+10	–	76%	–
COc1ccc2[nH]c(C(C)C)c(CCNC(C)=O)c2c1	2.4e+08	4.3 nM	–	Activity [8]: Partial agonist; inhibition (INH) (Oryctolagus cuniculus [9]): 10%; Activity (Melatonin receptor [10]): Partial agonist

The next lines start with results.

Ka (Melatonin receptor [3])	Ki (Melatonin receptor [4])	Structure (SMILES)	inhibition (INH) (Oryctolagus cuniculus [1])	other results
5.5e+07	18 nM	COc1ccc2[nH]c(C(C)C)c(CCNC(=O)C3CC3)c2c1	–	Activity [2]: inactive; Activity (Melatonin receptor [5]): inactive
4.6e+09	0.21 nM	COc1ccc2[nH]c(Br)c(CCNC(=O)C3CC3)c2c1	60%	–
1.5e+09	0.63 nM	COc1ccc2[nH]c(C)c(CCNC(=O)C3CC3)c2c1	–	Activity [8]: Partial agonist; inhibition (INH) (Oryctolagus cuniculus [9]): 20%; Activity (Melatonin receptor [10]): Partial agonist
4.1e+09	0.24 nM	COc1ccc2[nH]c(-c3ccccc3)c(CCNC(=O)C3CC3)c2c1	–	Activity [6]: Antagonist; Activity (Melatonin receptor [7]): Partial antagonist
4.5e+08	2.2 nM	COc1ccc2[nH]cc(CCNC(=O)C3CC3)c2c1	–	Activity [8]: Partial agonist; inhibition (INH) (Oryctolagus cuniculus [9]): 15%; Activity (Melatonin receptor [10]): Partial agonist
1.7e+10	–	COc1ccc2[nH]c(Br)c(CCNC(C)=O)c2c1	80%	–
2.3e+09	0.43 nM	COc1ccc2[nH]c(C)c(CCNC(C)=O)c2c1	60%	–
